FXN GAA850 act = activators of GAA850 frataxin (FXN) promoter | HEK293 lucGAA850 FXN promoter luciferase reporter, 24 h; percent of 10 µM SAHA response | activation, % at 6 µM | hit rate 0.56% among 360,000 | AID 540364;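 active = activation above the average of all compounds screened plus 3 SD, cutoff fixed separately per campaign, cut at about 7.5% in these data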;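 note: 0% = DMSO wells and 100% = 10 µM SAHA wells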
HDAC3 inh = inhibitors of human histone deacetylase 3; AID 2718; inhibition, % at 8.3 µM; hit rate 0.15% among 320,000; recombinant HDAC3, fluorogenic peptide/trypsin coupled, fluorescence; in the data active = inhibition above about 26%, passing the limit was not always enough
Target sequence (O15379 whole entry, looked up): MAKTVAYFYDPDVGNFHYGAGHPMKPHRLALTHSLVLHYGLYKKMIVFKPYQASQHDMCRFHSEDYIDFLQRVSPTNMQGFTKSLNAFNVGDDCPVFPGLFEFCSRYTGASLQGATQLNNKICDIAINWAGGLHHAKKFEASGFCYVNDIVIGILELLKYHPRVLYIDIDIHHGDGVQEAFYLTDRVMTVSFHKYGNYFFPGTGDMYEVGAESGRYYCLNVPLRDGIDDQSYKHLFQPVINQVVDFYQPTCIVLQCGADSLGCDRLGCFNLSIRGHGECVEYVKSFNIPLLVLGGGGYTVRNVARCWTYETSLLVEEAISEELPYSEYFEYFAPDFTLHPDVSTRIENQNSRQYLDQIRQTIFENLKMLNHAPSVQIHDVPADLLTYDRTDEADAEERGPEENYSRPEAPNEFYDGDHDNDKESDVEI
AHR act = human AHR activation; activation, % at 5 µM; AID 2796; AHR-responsive luciferase reporter cells, luminescence; hit rate 2.5% among 320,000; P35869; in the data active = activation above about 47%;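 note: 0% = vehicle wells and 100% = reference agonist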
SENP1 FRET inh = blocks the human SENP1 SUMO protease catalytic domain | AID 624204 | inhibition, % at 10 µM | hit rate 0.21% among 360,000 | recombinant SENP1 catalytic domain, CyPet-SUMO1-YPet FRET cleavage;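 active = inhibition at least 30% at 10 µM, raw YFP signal under a set limit, fluorescence ratio 0.5 to 1.5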;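 note: 0% = enzyme with DMSO and 100% = no enzyme wells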
Target sequence (Q9P0U3 419-644 limits assumed): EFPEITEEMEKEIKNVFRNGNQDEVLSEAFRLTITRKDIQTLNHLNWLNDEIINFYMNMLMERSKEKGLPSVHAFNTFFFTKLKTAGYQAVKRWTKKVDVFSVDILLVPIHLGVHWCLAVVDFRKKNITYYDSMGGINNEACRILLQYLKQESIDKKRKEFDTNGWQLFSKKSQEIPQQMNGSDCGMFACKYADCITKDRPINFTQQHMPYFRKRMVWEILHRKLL
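System: Recombinant human SENP1 catalytic domain, His6-tagged | Incubation: Enzyme reaction for 50 min at room temperature, dark | Medium: Tris pH 8 with BME, BSA, NP40 and catalase | Also added: 25 nM SUMO1 FRET substrate | Compound: 10 µM single point, 0.5% DMSO | Measured by: FRET fluorescence in CFP and YFP emission channels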
CTSL1 counter = counter-screen for PFM18AAP inhibitors: inhibitors of F. hepatica cathepsin L1 | AID 1906 | recombinant F. hepatica cathepsin L1, Z-Leu-Arg-MCA fluorescence | inhibition, % at 5.96 µM | hit rate 0.49% among 300,000;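 active = inhibition above the mean of all tested compounds plus 3 SD, set per screening campaign, cut at about 17% in these data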;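 note: 0% = plate median of test compound wells and 100% = 1 µM Z-Phe-Ala-diazomethylketone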
PfM18AAP inh = blocks P. falciparum M18 aspartyl aminopeptidase | inhibition, % at 7.35 µM | recombinant PfM18AAP, H-Glu-NHMec fluorogenic cleavage | AID 1822 | hit rate 1.2% among 290,000;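 active = inhibition above the campaign mean inhibition over all tested compounds plus 3 SD, cut at about 28% in these data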;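 note: 0% = plate median of test compound wells and 100% = 2 mM ZnCl2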
* marks the source's active call; other numbers are inactive results; . = not tested or not shown. Hits are enriched below; roughly 4.2% of the tested compounds scored in any of these assays.

SMILES | FXN GAA850 act | HDAC3 inh | AHR act | SENP1 FRET inh | CTSL1 counter | PfM18AAP inh
COc1ccc(-c2cc3c(=O)n(CC(=O)NCCCN4CCN(Cc5ccccc5)CC4)ncn3n2)cc1 | 2.2 | -2.4 | -0.5 | -0.3 | 5.0 | -13.1
N#Cc1nc(-c2ccc(OCc3ccc(Cl)cc3)cc2)oc1NCCCn1ccnc1 | 0.3 | -0.7 | 13.9 | 2.8 | -4.4 | -4.1
CC(=O)NNc1nc(-c2ccc(NC(C)=O)cc2)cs1 | 2.3 | 7.9 | -1.3 | 2.6 | -0.9 | 31.2*
COc1ccc(C(C)=O)cc1CC(=O)Nc1ccccc1-c1ccccc1 | -0.3 | 1.2 | -0.1 | -1.4 | -1.4 | 1.1
O=C(/C(=C/c1ccc(Cl)cc1)c1nc2ccccc2[nH]1)c1cccs1 | -11.9 | 4.3 | 58.4* | -9.8 | 0.1 | 3.5
CCc1nc2ccc(C(=O)N3CCN(S(=O)(=O)CC)CC3)cn2c1N(CC)CCOC | 0.8 | . | . | 3.8 | . | .
COc1cc2c(cc1NC(=O)C(C)N1CCN(S(=O)(=O)c3ccccc3[N+](=O)[O-])CC1)oc1ccccc12 (stereo unspecified) | 0.1 | 4.5 | 41.7 | -9.6 | -1.5 | -2.9
O=C(CC(NC(=O)c1ccccc1Cl)c1ccccc1)Nc1ccc2c(c1)OCO2 (stereo unspecified) | -0.5 | 6.1 | 59.7* | 1.4 | 0.0 | -3.0
Cc1csc(CN(C)C(=O)C2CCC(=O)N(CCN(C)C)C2)n1 (stereo unspecified) | -1.1 | -2.4 | 7.9 | 3.2 | 19.1* | 1.4
O=C(CC(c1ccccc1)c1ccccc1O)NCc1ccccc1 (stereo unspecified) | 0.8 | -5.1 | -0.3 | 1.5 | 18.4* | 8.0
CCN(CC)CCNC(=O)c1cc2c(-c3cccc(OC)c3)nn(C)c2s1 | 1.2 | -28.5 | 47.8* | 1.5 | 2.3 | 5.7
Cc1ccc(C(=O)Cn2cncn2)cc1 | 1.6 | -11.2 | 4.7 | 1.0 | 0.0 | 1.6
COc1ccc(OC)c(C(=O)CN2CCN(S(=O)(=O)c3ccc(Br)cc3)CC2)c1 | 5.0 | 3.8 | -3.4 | 0.9 | -1.1 | 2.4
OC(CNCCc1ccc(Cl)cc1)COc1cc(Cl)ccc1Cl (stereo unspecified) | -0.3 | . | 0.7 | 3.5 | -0.7 | -9.6
Fc1ccc(-c2nc3ccccn3c2NCc2ccc3c(c2)OCO3)cc1 | 1.9 | -18.6 | 33.1 | -19.9 | 4.9 | 4.2
O=C1C=C(c2ccc(-c3ccccc3)c(F)c2)C[C@@H](c2ccc3c(c2)OCO3)C1 | 0.7 | -9.4 | 3.3 | -0.8 | . | .
CC(C)c1ccc(O)c(NC(=O)c2ncn[nH]2)c1 | -0.7 | 1.9 | 37.9 | 1.8 | 16.8* | 28.5*
COc1cccc(CNC(=O)CCN2C(=O)[C@@H]3Cc4ccccc4CN3C2=O)c1 | 0.5 | 0.4 | 0.3 | 0.5 | 1.2 | -8.3
Cc1cc(-c2nc3ncccc3o2)ccc1N | 1.3 | -164.1 | 8.6 | -18.2 | 0.9 | 2.4
COc1cccc(/C=N/Nc2cc(Cl)nc(C)n2)c1O | 4.4 | 9.4 | 22.2 | 0.7 | -1.3 | 29.1*
O=C(Nc1ccc(F)c(Cl)c1)c1ccc2c(=O)n3c(nc2c1)CCCCC3 | 1.2 | -5.4 | 1.5 | -0.2 | -2.4 | 1.7
Cc1ccn2c(NCc3ccc4c(c3)OCO4)c(-c3ccc(O)cc3)nc2c1 | 4.1 | 2.7 | 66.0* | -16.3 | 3.0 | -12.9
Cc1ccc(C(=O)Nc2cccc(NC(=O)c3ccc(C)o3)n2)o1 | 1.0 | 4.6 | 6.1 | -6.0 | 0.7 | -2.9
CCOc1ccc(NCc2nnc(SCC(=O)Nc3nc(-c4ccccc4)cs3)n2-c2ccccc2)cc1 | -1.3 | -5.3 | 2.7 | 0.6 | -1.0 | -12.2
O=C1CC(c2ccccc2)Cc2nc3ncnn3cc21 (stereo unspecified) | 0.6 | 0.3 | 0.4 | 17.2 | -0.9 | 28.3*
SMILES | FXN GAA850 act | HDAC3 inh | AHR act | SENP1 FRET inh | CTSL1 counter | PfM18AAP inh
COc1cc2c(cc1OC)CN(CC(=O)Nc1ccccc1C#N)CC2 | 1.2 | -6.2 | 50.1* | -13.8 | 4.2 | 9.9
O=C(Cn1cncn1)N/N=C/c1cccc2ccccc12 | 3.4 | -0.5 | 69.5* | -0.6 | 0.2 | -6.9
O=C1C(Cl)=C(N2CCOCC2)C(=O)N1c1cccc(C(F)(F)F)c1 | -1.1 | -1.9 | -0.6 | 1.7 | 23.2* | 19.1
Cc1ccsc1/C=N/N=C1\C(=O)Nc2ccccc21 | 3.4 | 1.7 | 69.8* | 3.4 | -0.6 | -3.6
O=C(Nc1ccc(Cl)c([N+](=O)[O-])c1)Nc1nc2ccccc2s1 | . | -2.4 | 46.5 | . | -0.5 | -7.8
Cc1cccc(C)c1NC(=O)c1csc([C@H]2C[C@H](O)[C@@H](CO)O2)n1 | 0.6 | . | . | 0.6 | . | .
CN(CCOc1ccccc1)C(=O)C1CCN(C(=O)c2ccc(F)cc2)CC1 | -0.3 | -0.1 | 2.2 | 0.1 | 2.1 | 6.3
CCOC(=O)C(C(C)=O)c1c(Br)c(O)c(O)c2c(C(=O)c3ccc(C)cc3)coc12 (stereo unspecified) | -8.6 | 1.1 | 7.0 | -0.5 | -0.3 | 47.3*
Clc1ccc(Nc2nc(NCCN3CCOCC3)nc(N3CCOCC3)n2)cc1 | -1.1 | 1.6 | 4.4 | -0.4 | 18.5* | 3.2
CCOC(=O)C1=C(C)NC(C)=C(C(=O)OCC)C1c1ccco1 | -1.9 | -2.1 | 8.5 | -1.6 | 0.9 | 6.2
O=C(N/N=C/c1c(O)ccc2ccccc12)c1cccnc1 | -6.2 | 0.3 | 73.2* | -26.1 | -2.6 | 30.8*
CC1(C(=O)NS(=O)(=O)c2cccc(F)c2)CCN1C(=O)C1(c2ccc(Cl)cc2)CCC1 (stereo unspecified) | 0.2 | . | . | 1.0 | . | .
CC(C)(C)c1ccc(CC(=O)N2CCC2(C)C(=O)NS(=O)(=O)c2ccc3c(c2)CCO3)cc1 (stereo unspecified) | -0.6 | . | . | -0.2 | . | .
COc1cccc(C(=O)O/N=C(\N)c2ccc(C)cc2)c1 | 6.3 | 2.8 | 68.4* | 1.6 | 0.1 | -8.6
O=C(N/N=C\c1c(O)ccc2ccccc12)c1ccc(O)cc1 | -1.8 | 6.9 | 24.2 | -25.6 | 0.4 | 12.6
Cc1cc(NC(=O)c2cccc(Oc3ccccc3)c2)n[nH]1 | 3.4 | 3.8 | 65.8* | 0.5 | 4.2 | 0.1
c1ccc2c(C3=NNC(=NC4CCCCC4)SC3)c[nH]c2c1 | 3.7 | -3.0 | 56.9* | -7.1 | 1.5 | -7.1
COc1ccc2c(c1)C1=NN(/C(C)=C/C(C)=O)C(c3ccc(F)cc3)C1CC2 (stereo unspecified) | 4.0 | -12.2 | 68.9* | -30.8 | 0.2 | -7.3
COc1ccc(C)cc1NC(=O)C(OC(=O)c1ccc([N+](=O)[O-])o1)c1ccccc1 (stereo unspecified) | -0.3 | -3.5 | 47.2* | -2.8 | -3.6 | -1.1
CCCCc1nnc(NC(=O)c2oc3ccc(OC)cc3c2C)s1 | -0.9 | -7.3 | -6.8 | -1.8 | 3.8 | .
Nc1c(C(=O)c2ccccc2)sc2snc(SCC(=O)c3ccccc3)c12 | 3.7 | 11.7 | 19.0 | 20.7 | 4.4 | 30.8*
Cc1ccc(S(=O)(=O)NCC(=O)OCCOc2cccc(Cl)c2)cc1 | 2.5 | 4.1 | -0.2 | 1.3 | . | .
O=C(NC1CCCCCC1)C(=S)NC1CCCCC1 | 0.4 | 7.4 | 2.1 | 1.6 | -1.4 | 30.2*
Cc1cccc(C(=O)O/N=C(\N)c2ccc(Br)cc2)c1 | -0.4 | 0.8 | 42.3 | 3.1 | 1.3 | -23.4
CCOc1cc(C2Nc3ccccc3NC3=C2C(=O)CC(C)(C)C3)ccc1OC(C)=O (stereo unspecified) | -1.0 | 7.5 | -2.5 | 1.2 | 2.1 | 6.9

Bioassay records as filed in PubChem.
